Source: ChEMBL document CHEMBL4043163, “Methyl propiolate and 3-butynone: Starting points for synthesis of amphiphilic 1,2,3-triazole peptidomimetics for antimicrobial evaluation” (Bioorg Med Chem, 2017)
The source made the active and inactive calls. No cut-off for these calls is given here.

What was measured:
Pseudomonas aeruginosa [1] = experiment: Antimicrobial activity against Pseudomonas aeruginosa ATCC 27853 assessed as growth inhibition incubated overnight at 37degC by visual and photometry based method; format: functional
Staphylococcus aureus [2] = experiment: Antimicrobial activity against Staphylococcus aureus ATCC 25923 assessed as growth inhibition incubated overnight at 37degC by visual and photometry based method; format: functional
Streptococcus agalactiae = experiment: Antimicrobial activity against Streptococcus agalactiae ATCC 12386 assessed as growth inhibition incubated overnight at 37degC by visual and photometry based method; format: functional
Escherichia coli [3] = experiment: Antimicrobial activity against Escherichia coli ATCC 25922 assessed as growth inhibition incubated overnight at 37degC by visual and photometry based method; format: functional
Enterococcus faecalis [4] = experiment: Antimicrobial activity against Enterococcus faecalis ATCC 29212 assessed as growth inhibition incubated overnight at 37degC by visual and photometry based method; format: functional
[5] = tested on: Staphylococcus epidermidis; experiment: Inhibition of biofilm formation of Staphylococcus epidermidis incubated overnight at 37degC by crystal violet based assay; format: functional
[6] = Selectivity index, ratio of EC50 for human HepG2 cells to MIC for Streptococcus agalactiae ATCC 12386; format: toxicity; conditions: read-out: Selectivity Index
Method in brief: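 Selectivity index computed as HepG2 EC50 (24 h MTS assay) divided by S. agalactiae MIC.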

HepG2 = experiment: Cytotoxicity against human HepG2 cells incubated for 24 hrs by CellTiter 96 aqueous one solution reagent based assay; format: cell-based; conditions: HepG2, 24 h
Method in brief: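 HepG2 seeded 20,000 cells/well overnight, then exposed 24 h to a concentration range in serum-free MEM Earle's (gentamycin, NEAA, pyruvate, alanyl-glutamine); MTS reagent 1 h, absorbance 485 nm; % survival versus medium and Triton X-100 controls; EC50 from four-parameter normalized nonlinear regression.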

Pseudomonas aeruginosa [7] = experiment: Antimicrobial activity against Pseudomonas aeruginosa ATCC 27853 assessed as growth inhibition =<64 ug/ml incubated overnight at 37degC by visual and photometry based method; format: functional
Enterococcus faecalis [8] = experiment: Antimicrobial activity against Enterococcus faecalis ATCC 29212 assessed as growth inhibition at =<64 ug/ml incubated overnight at 37degC by visual and photometry based method; format: functional
Staphylococcus aureus [9] = experiment: Antimicrobial activity against Staphylococcus aureus ATCC 25923 assessed as growth inhibition =<64 ug/ml incubated overnight at 37degC by visual and photometry based method; format: functional
Escherichia coli [10] = experiment: Antimicrobial activity against Escherichia coli ATCC 25922 assessed as growth inhibition =<64 ug/ml incubated overnight at 37degC by visual and photometry based method; format: functional
[11] = tested on: Staphylococcus epidermidis; experiment: Inhibition of biofilm formation of Staphylococcus epidermidis at =<64 ug/ml incubated overnight at 37degC by crystal violet based assay; format: functional

Molecule: CCCCCCCn1cc(C(=O)N2CCN(C)CC2)nn1
- MIC (Pseudomonas aeruginosa [1]): inactive
- MIC (Staphylococcus aureus [2]): inactive
- MIC (Streptococcus agalactiae): inactive
- MIC (Escherichia coli [3]): inactive
- MIC (Enterococcus faecalis [4]): inactive

Molecule: CCCCCCCOc1ccc(-n2cc(C(=O)NCCNC(=N)N)nn2)cc1.Cl
- MIC [5]: 4 µg/mL
- MIC (Pseudomonas aeruginosa [1]): 8 µg/mL
- MIC (Staphylococcus aureus [2]): 4 µg/mL
- MIC (Streptococcus agalactiae): 8 µg/mL
- MIC (Escherichia coli [3]): 8 µg/mL
- selectivity ratio [6]: 2.97
- EC50 (HepG2): 23.8 µg/mL
- MIC (Enterococcus faecalis [4]): 16 µg/mL

Molecule: N=C(N)N1CCN(C(=O)c2cn(C34CC5CC(CC(C5)C3)C4)nn2)CC1
- MIC (Pseudomonas aeruginosa [1]): inactive
- MIC (Staphylococcus aureus [2]): inactive
- MIC (Streptococcus agalactiae): inactive
- MIC (Escherichia coli [3]): inactive
- MIC (Enterococcus faecalis [4]): inactive

Molecule: CCCCCCCn1cc(C(=O)N2CCNCC2)nn1
- MIC (Pseudomonas aeruginosa [1]): inactive
- MIC (Staphylococcus aureus [2]): inactive
- MIC (Streptococcus agalactiae): inactive
- MIC (Escherichia coli [3]): inactive
- MIC (Enterococcus faecalis [4]): inactive

Molecule: CC(C)(C)c1ccc(Cn2cc(C(=O)NCCNC(=N)N)nn2)cc1
- MIC (Pseudomonas aeruginosa [1]): inactive
- MIC (Staphylococcus aureus [2]): inactive
- MIC (Streptococcus agalactiae): inactive
- MIC (Escherichia coli [3]): inactive
- MIC (Enterococcus faecalis [4]): inactive

Molecule: CC(C)(C)c1cc(Cn2cc(C(=O)N3CCNCC3)nn2)cc(C(C)(C)C)c1.Cl
- growth inhibition (GI) (Pseudomonas aeruginosa [7]): inactive
- MIC (Staphylococcus aureus [2]): 64 µg/mL
- MIC (Streptococcus agalactiae): 64 µg/mL
- MIC (Escherichia coli [3]): 64 µg/mL
- growth inhibition (GI) (Enterococcus faecalis [8]): inactive

Molecule: CCCCCCCn1cc(C(=O)NCCNC(=N)N)nn1
- MIC (Pseudomonas aeruginosa [1]): inactive
- MIC (Staphylococcus aureus [2]): inactive
- MIC (Streptococcus agalactiae): inactive
- MIC (Escherichia coli [3]): inactive
- MIC (Enterococcus faecalis [4]): inactive

Molecule: C/C(=N\NC(=N)N)c1cn(-c2ccc(OCc3cc(C(C)(C)C)cc(C(C)(C)C)c3)cc2)nn1.Cl
- growth inhibition (GI) (Pseudomonas aeruginosa [7]): inactive
- growth inhibition (GI) (Staphylococcus aureus [9]): inactive
- MIC [5]: 4 µg/mL
- growth inhibition (GI) (Escherichia coli [10]): inactive
- MIC (Streptococcus agalactiae): 0.5 µg/mL
- selectivity ratio [6]: 3.86
- EC50 (HepG2): 1.9 µg/mL
- MIC (Enterococcus faecalis [4]): 64 µg/mL

Molecule: CN1CCN(C(=O)c2cn(Cc3ccc(C(C)(C)C)cc3)nn2)CC1
- MIC (Pseudomonas aeruginosa [1]): inactive
- MIC (Staphylococcus aureus [2]): inactive
- MIC (Streptococcus agalactiae): inactive
- MIC (Escherichia coli [3]): inactive
- MIC (Enterococcus faecalis [4]): inactive

Molecule: C/C(=N\NC(=N)N)c1cn(-c2cc(C(C)(C)C)cc(C(C)(C)C)c2)nn1.O=C(O)C(F)(F)F
- MIC [5]: 4 µg/mL
- MIC (Pseudomonas aeruginosa [1]): 16 µg/mL
- MIC (Staphylococcus aureus [2]): 4 µg/mL
- MIC (Streptococcus agalactiae): 2 µg/mL
- MIC (Escherichia coli [3]): 4 µg/mL
- selectivity ratio [6]: 1.32
- EC50 (HepG2): 2.6 µg/mL
- MIC (Enterococcus faecalis [4]): 4 µg/mL

Molecule: CN1CCN(C(=O)c2cn(Cc3cc(C(C)(C)C)cc(C(C)(C)C)c3)nn2)CC1
- MIC (Pseudomonas aeruginosa [1]): inactive
- MIC (Staphylococcus aureus [2]): inactive
- MIC (Streptococcus agalactiae): inactive
- MIC (Escherichia coli [3]): inactive
- MIC (Enterococcus faecalis [4]): inactive

Molecule: GENTAMICIN
- MIC (Staphylococcus aureus [2]): 0.13 µg/mL
- MIC (Streptococcus agalactiae): 4 µg/mL
- MIC (Enterococcus faecalis [4]): 10 µg/mL

Molecule: CC(C)(C)c1cc(COc2ccc(-n3cc(C(=O)NCCNC(=N)N)nn3)cc2)cc(C(C)(C)C)c1.Cl
- growth inhibition (GI) (Pseudomonas aeruginosa [7]): inactive
- MIC [5]: 2 µg/mL
- growth inhibition (GI) (Escherichia coli [10]): inactive
- MIC (Staphylococcus aureus [2]): 8 µg/mL
- MIC (Streptococcus agalactiae): 4 µg/mL
- selectivity ratio [6]: 4.04
- EC50 (HepG2): 16.2 µg/mL
- MIC (Enterococcus faecalis [4]): 16 µg/mL

Molecule: CCCCCCCn1cc(C(=O)N2CCN(C(=N)N)CC2)nn1
- MIC (Pseudomonas aeruginosa [1]): inactive
- MIC (Staphylococcus aureus [2]): inactive
- MIC (Streptococcus agalactiae): inactive
- MIC (Escherichia coli [3]): inactive
- MIC (Enterococcus faecalis [4]): inactive

Molecule: CC(C)(C)c1cc(Cn2cc(C(=O)NCCNC(=N)N)nn2)cc(C(C)(C)C)c1.Cl
- MIC (Pseudomonas aeruginosa [1]): 32 µg/mL
- MIC (Staphylococcus aureus [2]): 32 µg/mL
- MIC (Streptococcus agalactiae): 16 µg/mL
- MIC (Escherichia coli [3]): 64 µg/mL
- MIC (Enterococcus faecalis [4]): 64 µg/mL

Molecule: N=C(N)NCCNC(=O)c1cn(C23CC4CC(CC(C4)C2)C3)nn1
- MIC (Pseudomonas aeruginosa [1]): inactive
- MIC (Staphylococcus aureus [2]): inactive
- MIC (Streptococcus agalactiae): inactive
- MIC (Escherichia coli [3]): inactive
- MIC (Enterococcus faecalis [4]): inactive

Molecule: CC(C)(C)c1ccc(Cn2cc(C(=O)N3CCNCC3)nn2)cc1
- MIC (Pseudomonas aeruginosa [1]): inactive
- MIC (Staphylococcus aureus [2]): inactive
- MIC (Streptococcus agalactiae): inactive
- MIC (Escherichia coli [3]): inactive
- MIC (Enterococcus faecalis [4]): inactive

Molecule: O=C(c1cn(C23CC4CC(CC(C4)C2)C3)nn1)N1CCNCC1
- MIC (Pseudomonas aeruginosa [1]): inactive
- MIC (Staphylococcus aureus [2]): inactive
- MIC (Streptococcus agalactiae): inactive
- MIC (Escherichia coli [3]): inactive
- MIC (Enterococcus faecalis [4]): inactive

Molecule: NCCNC(=O)c1cn(C23CC4CC(CC(C4)C2)C3)nn1
- MIC (Pseudomonas aeruginosa [1]): inactive
- MIC (Staphylococcus aureus [2]): inactive
- MIC (Streptococcus agalactiae): inactive
- MIC (Escherichia coli [3]): inactive
- MIC (Enterococcus faecalis [4]): inactive

Molecule: CC(C)(C)c1ccc(Cn2cc(C(=O)NCCN)nn2)cc1
- MIC (Pseudomonas aeruginosa [1]): inactive
- MIC (Staphylococcus aureus [2]): inactive
- MIC (Streptococcus agalactiae): inactive
- MIC (Escherichia coli [3]): inactive
- MIC (Enterococcus faecalis [4]): inactive

Molecule: CCCCCCCOc1ccc(-n2cc(/C(C)=N/NC(=N)N)nn2)cc1.O=C(O)C(F)(F)F
- growth inhibition (GI) (Staphylococcus aureus [9]): inactive
- MIC [5]: 8 µg/mL
- MIC (Pseudomonas aeruginosa [1]): 64 µg/mL
- MIC (Streptococcus agalactiae): 8 µg/mL
- MIC (Escherichia coli [3]): 16 µg/mL
- selectivity ratio [6]: 0.25
- EC50 (HepG2): 2 µg/mL
- MIC (Enterococcus faecalis [4]): 32 µg/mL

Molecule: CC(C)(C)c1cc(-n2cc(C(=O)NCCN)nn2)cc(C(C)(C)C)c1.Cl
- inhibition [11]: inactive
- MIC (Pseudomonas aeruginosa [1]): 32 µg/mL
- MIC (Staphylococcus aureus [2]): 16 µg/mL
- MIC (Streptococcus agalactiae): 16 µg/mL
- MIC (Escherichia coli [3]): 16 µg/mL
- selectivity ratio [6]: 0.5
- EC50 (HepG2): 8 µg/mL
- MIC (Enterococcus faecalis [4]): 32 µg/mL

Molecule: C/C(=N\NC(=N)N)c1cn(Cc2cc(C(C)(C)C)cc(C(C)(C)C)c2)nn1.Cl
- MIC [5]: 4 µg/mL
- MIC (Pseudomonas aeruginosa [1]): 8 µg/mL
- MIC (Staphylococcus aureus [2]): 4 µg/mL
- MIC (Streptococcus agalactiae): 4 µg/mL
- MIC (Escherichia coli [3]): 8 µg/mL
- selectivity ratio [6]: 0.57
- EC50 (HepG2): 2.3 µg/mL
- MIC (Enterococcus faecalis [4]): 8 µg/mL

Molecule: CC(C)(C)c1cc(Cn2cc(C(=O)NCCN)nn2)cc(C(C)(C)C)c1.Cl
- MIC (Pseudomonas aeruginosa [1]): 64 µg/mL
- MIC (Staphylococcus aureus [2]): 64 µg/mL
- MIC (Streptococcus agalactiae): 64 µg/mL
- MIC (Escherichia coli [3]): 32 µg/mL
- growth inhibition (GI) (Enterococcus faecalis [8]): inactive

Molecule: CCCCCCCn1cc(C(=O)NCCN)nn1
- MIC (Pseudomonas aeruginosa [1]): inactive
- MIC (Staphylococcus aureus [2]): inactive
- MIC (Streptococcus agalactiae): inactive
- MIC (Escherichia coli [3]): inactive
- MIC (Enterococcus faecalis [4]): inactive

Molecule: CN1CCN(C(=O)c2cn(C34CC5CC(CC(C5)C3)C4)nn2)CC1
- MIC (Pseudomonas aeruginosa [1]): inactive
- MIC (Staphylococcus aureus [2]): inactive
- MIC (Streptococcus agalactiae): inactive
- MIC (Escherichia coli [3]): inactive
- MIC (Enterococcus faecalis [4]): inactive

Molecule: CC(C)(C)c1cc(COc2ccc(-n3cc(C(=O)NCCN)nn3)cc2)cc(C(C)(C)C)c1.Cl
- growth inhibition (GI) (Staphylococcus aureus [9]): inactive
- MIC [5]: 8 µg/mL
- MIC (Pseudomonas aeruginosa [1]): 16 µg/mL
- growth inhibition (GI) (Escherichia coli [10]): inactive
- MIC (Streptococcus agalactiae): 2 µg/mL
- selectivity ratio [6]: 1.44
- EC50 (HepG2): 2.9 µg/mL
- MIC (Enterococcus faecalis [4]): 8 µg/mL

Molecule: CCCCCCCOc1ccc(-n2cc(C(=O)NCCN)nn2)cc1.Cl
- MIC [5]: 4 µg/mL
- MIC (Pseudomonas aeruginosa [1]): 16 µg/mL
- growth inhibition (GI) (Escherichia coli [10]): inactive
- MIC (Staphylococcus aureus [2]): 4 µg/mL
- MIC (Streptococcus agalactiae): 8 µg/mL
- selectivity ratio [6]: 0.44
- EC50 (HepG2): 3.5 µg/mL
- growth inhibition (GI) (Enterococcus faecalis [8]): inactive

Molecule: CC(C)(C)c1cc(-n2cc(C(=O)NCCNC(=N)N)nn2)cc(C(C)(C)C)c1.Cl
- MIC [5]: 4 µg/mL
- MIC (Pseudomonas aeruginosa [1]): 16 µg/mL
- MIC (Staphylococcus aureus [2]): 8 µg/mL
- MIC (Streptococcus agalactiae): 8 µg/mL
- MIC (Escherichia coli [3]): 16 µg/mL
- selectivity ratio [6]: 3.91
- EC50 (HepG2): 31.3 µg/mL
- MIC (Enterococcus faecalis [4]): 16 µg/mL

Molecule: CC(C)(C)c1cc(Cn2cc(C(=O)N3CCN(C(=N)N)CC3)nn2)cc(C(C)(C)C)c1.Cl
- MIC (Pseudomonas aeruginosa [1]): 64 µg/mL
- growth inhibition (GI) (Escherichia coli [10]): inactive
- MIC (Staphylococcus aureus [2]): 64 µg/mL
- MIC (Streptococcus agalactiae): 32 µg/mL
- growth inhibition (GI) (Enterococcus faecalis [8]): inactive
